According to BindingDB's records for doi:10.1021/jm048999e (2005):

Target: T1, 5-hydroxytryptamine receptor 1A (Rattus norvegicus, UniProt P19327)
T1 sequence (P19327 whole entry): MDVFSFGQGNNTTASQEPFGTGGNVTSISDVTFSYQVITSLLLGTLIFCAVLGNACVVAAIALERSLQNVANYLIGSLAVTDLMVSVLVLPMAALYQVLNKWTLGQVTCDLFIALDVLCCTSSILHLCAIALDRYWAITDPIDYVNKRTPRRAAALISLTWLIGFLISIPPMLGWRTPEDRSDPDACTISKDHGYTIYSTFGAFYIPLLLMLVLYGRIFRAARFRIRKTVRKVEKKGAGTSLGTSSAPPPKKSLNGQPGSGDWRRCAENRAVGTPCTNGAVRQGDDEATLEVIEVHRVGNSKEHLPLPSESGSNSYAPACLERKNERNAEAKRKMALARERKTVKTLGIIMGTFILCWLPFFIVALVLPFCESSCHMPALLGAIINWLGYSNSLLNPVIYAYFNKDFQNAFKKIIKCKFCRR
Experiment: In vitro inhibition of [3H]8-OH-DPAT binding to 5-hydroxytryptamine 1A receptor in rat cerebral cortex membranes
Summary of the method: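 Rat cerebral cortex membranes (about 1 mg protein) incubated 15 min at 37 °C with 0.6 nM [3H]-8-OH-DPAT in 50 mM Tris-HCl, pH 7.4, containing 10 nM clonidine and 30 nM prazosin. Nonspecific binding with 10 µM 5-HT. Compounds screened at 10^-6 M; curves run if displacement exceeded 55%. Filtration, scintillation counting, triplicates, 2-4 experiments; Ki by Cheng-Prusoff.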

Ki: 10.4 nM
SMILES: O=c1n(CN2CCN(c3cccc4ccccc34)CC2)c(O)c2n1CCC2 [2-(4-Naphthalen-1-yl-piperazin-1-ylmethyl)-tetrahydro-pyrrolo[1,2-c]imidazole-1,3-dione]
